From ChEMBL document CHEMBL2176990, “Synthesis and biological evaluation of 5-benzylidenepyrimidine-2,4,6(1H,3H,5H)-trione derivatives for the treatment of obesity-related nonalcoholic fatty liver disease” (J Med Chem, 2012)
The source made the active and inactive calls. The rule behind the calls is not given here.

How the values were obtained:
Rattus norvegicus [1] = experiment: Antiobesity activity in Wistar rat high fat diet-induced NAFLD model assessed as reduction of serum HDL-cholesterol level at 150 mg/kg, po qd for 4 weeks; assay type: functional
How it was run: (§1)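 Male Wistar rats (160−180 g) fed high-fat diet (50.55% calories from fat), n = 10 per group. Dosed orally at 150 mg/kg/day for 4 weeks. Body, liver and fat weights and food intake recorded. Serum lipids, AST, ALT and glucose measured on a biochemistry analyzer. Fasting insulin measured by kit; adiponectin and leptin by ELISA. Mean ± SD; percent change vs HFD group.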

Rattus norvegicus [2] = experiment: Antiobesity activity in Wistar rat high fat diet-induced NAFLD model assessed as reduction of serum LDL-cholesterol level at 150 mg/kg, po qd for 4 weeks; assay type: functional; how it was run: as §1
Rattus norvegicus [3] = experiment: Antiobesity activity in Wistar rat high fat diet-induced NAFLD model assessed as reduction of serum total cholesterol level at 150 mg/kg, po qd for 4 weeks; assay type: functional; how it was run: as §1
Rattus norvegicus [4] = experiment: Antiobesity activity in Wistar rat high fat diet-induced NAFLD model assessed as reduction of serum AST level at 150 mg/kg, po qd for 4 weeks; assay type: functional; how it was run: as §1
Rattus norvegicus [5] = experiment: Antiobesity activity in Wistar rat high fat diet-induced NAFLD model assessed as reduction of serum ALT level at 150 mg/kg, po qd for 4 weeks; assay type: functional; how it was run: as §1
Rattus norvegicus [6] = experiment: Antiobesity activity in Wistar rat high fat diet-induced NAFLD model assessed as reduction of serum triglycerides level at 150 mg/kg, po qd for 4 weeks; assay type: functional; how it was run: as §1
Rattus norvegicus [7] = experiment: Antiobesity activity in Wistar rat high fat diet-induced NAFLD model assessed as reduction of serum insulin level at 150 mg/kg, po qd for 4 weeks; assay type: functional; parameters: scale not given: the % may be the effect or the level left; how it was run: as §1
Rattus norvegicus [8] = experiment: Antiobesity activity in Wistar rat high fat diet-induced NAFLD model assessed as reduction of fasting blood glucose level at 150 mg/kg, po qd for 4 weeks; assay type: functional; parameters: scale not given: the % may be the effect or the level left; how it was run: as §1
Rattus norvegicus [9] = experiment: Antiobesity activity in Wistar rat high fat diet-induced NAFLD model assessed as reduction of fat mass at 150 mg/kg, po qd for 4 weeks; assay type: functional; parameters: scale not given: the % may be the effect or the level left; how it was run: as §1
Rattus norvegicus [10] = experiment: Antiobesity activity in Wistar rat high fat diet-induced NAFLD model assessed as reduction of liver weight at 150 mg/kg, po qd for 4 weeks; assay type: functional; parameters: scale not given: the % may be the effect or the level left; how it was run: as §1
Rattus norvegicus [11] = experiment: Antiobesity activity in Wistar rat high fat diet-induced NAFLD model assessed as reduction of body weight at 150 mg/kg, po qd for 4 weeks; assay type: functional; parameters: scale not given: the % may be the effect or the level left; how it was run: as §1
3T3-L1 [12] = experiment: Down-regulation of […] expression in mouse 3T3L1 cells at 1 mM after 24 hrs by ELISA; assay type: functional
How it was run: (§2)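 3T3-L1 preadipocytes grown to 2 days post-confluence. Differentiated with 0.5 mM IBMX, 0.25 μM dexamethasone and 1 μg/mL insulin for 2 days, then insulin alone for 2 days, then 10% FBS DMEM. On day 12, treated 24 h; secreted adiponectin and leptin measured by ELISA. Three independent experiments.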

3T3-L1 [13] = experiment: Up-regulation of adiponectin expression in mouse 3T3L1 cells at 1 mM after 24 hrs by ELISA; assay type: functional; how it was run: as §2
HepG2 [14] = experiment: Reduction of glucose consumption in insulin-resistant human HepG2 cells at 1 mM after 24 hrs by glucose oxidase method in presence of 0.1 uM of insulin; assay type: functional, cell-based
How it was run: (§3)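 HepG2 cells in DMEM (22.2 mM glucose) with 10% FBS, exposed to 0.1 μM insulin from plating for 2 days. At confluence, given fresh 22.2 mM glucose DMEM with test agents for 24 h. Medium glucose measured by glucose oxidase. Consumption = blank minus remaining glucose, normalized to MTT. Three independent experiments.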

HepG2 [15] = experiment: Reduction of glucose consumption in insulin-resistant human HepG2 cells at 1 mM after 24 hrs by glucose oxidase method in presence of 22.2 mM of glucose; assay type: functional, cell-based; how it was run: as §3
Mus musculus [16] = experiment: Antiobesity activity in C57BL/6J mouse high fat diet-induced NAFLD model assessed as reduction of postprandial glucose level at 150 mg/kg, po qd for 6 weeks by intravenous glucose tolerance test; assay type: functional, organism-based; parameters: dose 150 mg/kg
How it was run: (§4)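 DIO C57BL/6J mice (HFD 60.0% fat) dosed orally for 6 weeks, n = 5, fasted overnight. Glucose load given either orally at 3.0 g/kg (OGTT) or intravenously at 0.5 g/kg (IGTT). Tail-vein blood sampled at 0, 15, 30, 60, 90, 120 and 180 min.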

Mus musculus [17] = experiment: Antiobesity activity in C57BL/6J mouse high fat diet-induced NAFLD model assessed as reduction of postprandial glucose level at 150 mg/kg, po qd for 6 weeks by oral glucose tolerance test; assay type: functional, organism-based; parameters: dose 150 mg/kg; how it was run: as §4
Mus musculus [18] = experiment: Antiobesity activity in C57BL/6J mouse high fat diet-induced NAFLD model assessed as reduction of serum free fatty acid level at 150 mg/kg, po qd for 7 weeks; assay type: functional; parameters: scale not given: the % may be the effect or the level left
How it was run: (§5)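 Male C57BL/6J mice, 3 weeks old, fed high-fat diet (60.0% calories from fat) ad libitum for 8 weeks, then randomized into groups of 10. Body weight and food intake recorded daily. Serum markers measured after sacrifice; fasting glucose included. Percent change = (V_HFD − V_treatment)/V_HFD × 100.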

Mus musculus [19] = experiment: Antiobesity activity in C57BL/6J mouse high fat diet-induced NAFLD model assessed as reduction of serum HDL-cholesterol level at 150 mg/kg, po qd for 7 weeks; assay type: functional; parameters: scale not given: the % may be the effect or the level left; how it was run: as §5
Mus musculus [20] = experiment: Antiobesity activity in C57BL/6J mouse high fat diet-induced NAFLD model assessed as reduction of serum LDL-cholesterol level at 150 mg/kg, po qd for 7 weeks; assay type: functional; parameters: scale not given: the % may be the effect or the level left; how it was run: as §5
Mus musculus [21] = experiment: Antiobesity activity in C57BL/6J mouse high fat diet-induced NAFLD model assessed as reduction of serum triglycerides level at 150 mg/kg, po qd for 7 weeks; assay type: functional; parameters: scale not given: the % may be the effect or the level left; how it was run: as §5
Mus musculus [22] = experiment: Antiobesity activity in C57BL/6J mouse high fat diet-induced NAFLD model assessed as reduction of serum ALT level at 150 mg/kg, po qd for 7 weeks; assay type: functional; parameters: scale not given: the % may be the effect or the level left; how it was run: as §5
Mus musculus [23] = experiment: Antiobesity activity in C57BL/6J mouse high fat diet-induced NAFLD model assessed as reduction of fasting blood glucose level at 150 mg/kg, po qd for 7 weeks; assay type: functional; parameters: scale not given: the % may be the effect or the level left; how it was run: as §5
Mus musculus [24] = experiment: Antiobesity activity in C57BL/6J mouse high fat diet-induced NAFLD model assessed as reduction of fat mass in epididymal and abdominal at 150 mg/kg, po qd for 7 weeks; assay type: functional, organism-based; parameters: dose 150 mg/kg; how it was run: as §5
Mus musculus [25] = experiment: Antiobesity activity in C57BL/6J mouse high fat diet-induced NAFLD model assessed as reduction of body weight at 150 mg/kg, po qd for 7 weeks; assay type: functional; parameters: scale not given: the % may be the effect or the level left; how it was run: as §5
Rattus norvegicus [26] = experiment: Antiobesity activity in Wistar rat high fat diet-induced NAFLD model assessed as reduction of liver total cholesterol level at 150 mg/kg, po qd for 4 weeks; assay type: functional; parameters: scale not given: the % may be the effect or the level left
How it was run: (§6)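 Male Wistar rats on high-fat diet (50.55% fat), dosed orally at 150 mg/kg/day for 4 weeks, n = 10. Liver homogenized in 50 mM Tris-HCl pH 7.4 with 150 mM NaCl, 1 mM PMSF and 1 mM EDTA, then triglycerides and total cholesterol assayed. Liver sections stained with H&E to assess lipid droplets.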

Rattus norvegicus [27] = experiment: Antiobesity activity in Wistar rat high fat diet-induced NAFLD model assessed as reduction of liver triglycerides level at 150 mg/kg, po qd for 4 weeks; assay type: functional; parameters: scale not given: the % may be the effect or the level left; how it was run: as §6
Rattus norvegicus [28] = experiment: Antiobesity activity in Wistar rat high fat diet-induced NAFLD model assessed as reduction of leptin level at 150 mg/kg, po qd for 4 weeks; assay type: functional; how it was run: as §1
Rattus norvegicus [29] = experiment: Antiobesity activity in Wistar rat high fat diet-induced NAFLD model assessed as increase of adiponectin level at 150 mg/kg, po qd for 4 weeks; assay type: functional; how it was run: as §1

With `CN(C)C(=N)NC(=N)N` [METFORMIN] as the compound, how does the Activity (Rattus norvegicus [1]) read?
The Activity was 0.28 mmol/L.

What about the Activity (Rattus norvegicus [2]) of the same compound?
The Activity was 0.15 mmol/L.

What about the Activity (Rattus norvegicus [3]) of the same compound?
Its Activity is 1.99 mmol/L.

What about the Activity (Rattus norvegicus [4]) of the same compound?
The Activity was 89 U/L.

What about the Activity (Rattus norvegicus [5]) of the same compound?
Its Activity is 39 U/L.

And the Activity (Rattus norvegicus [6])?
Its Activity is 1.6 mmol/L.

What about the Activity (Rattus norvegicus [7]) of the same compound?
The Activity was 12.8%.

What about the Activity (Rattus norvegicus [8]) of the same compound?
The Activity was 19.7%.

And the Activity (Rattus norvegicus [9])?
Its Activity is 18.1%.

What about the Activity (Rattus norvegicus [10]) of the same compound?
Its Activity is 2.2%.

What about the Activity (Rattus norvegicus [11]) of the same compound?
The Activity was 5.2%.

And the Activity (3T3-L1 [12])?
Its Activity is 360.8 pg/mL.

What about the Activity (3T3-L1 [13]) of the same compound?
The Activity was 125.8 pg/mL.

And the Activity (HepG2 [14])?
Its Activity is “Active”.

What about the Activity (HepG2 [15]) of the same compound?
Its Activity is “Active”.

And the Activity (Mus musculus [16])?
Its Activity is “Active”.

What about the Activity (Mus musculus [17]) of the same compound?
The Activity was “Active”.

What about the Activity (Mus musculus [18]) of the same compound?
The Activity was 3.7%.

What about the Activity (Mus musculus [19]) of the same compound?
The Activity was 46.7%.

What about the Activity (Mus musculus [20]) of the same compound?
The Activity was 44.4%.

What about the Activity (Mus musculus [21]) of the same compound?
The Activity was 29.3%.

And the Activity (Mus musculus [22])?
The Activity was 66%.

And the Activity (Mus musculus [23])?
The Activity was 10.3%.

And the Activity (Mus musculus [24])?
Its Activity is “Active”.

What about the Activity (Mus musculus [25]) of the same compound?
Its Activity is 9.62%.

What about the Activity (Rattus norvegicus [26]) of the same compound?
Its Activity is 50%.

What about the Activity (Rattus norvegicus [27]) of the same compound?
The Activity was 48.8%.

And the Activity (Rattus norvegicus [28])?
The Activity was 13.6 ng/mL.

And the Activity (Rattus norvegicus [29])?
The Activity was 198.3 µg/mL.
